Assay outcomes from PubChem.
Rows were chosen to be rich in hits. Some 2.6% of all compounds tested hit in one or more screens of this group.
Myeloid diff 2 – induction of myeloid progenitor differentiation, primary screen, cell-based, flow cytometry, MLPCN library. ER-HoxA9 myeloid progenitors, lysozyme-GFP differentiation. actives 1% (n = 360,000). calls only at 10 µM. AID 624256, 2012;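 active means normalized GFP-positive differentiation at or above the plate's own cutoff, the solvent-only control mean plus 3 SD; inconclusive means no clear call, values can overlap the other calls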;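 further: cells exposed to compound for four days before flow analysis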
GRK2 aptamer HTS – compounds blocking aptamer binding on GRK2 – biochemical, human GRK2, bead flow cytometry, HTS, primary screen; Beta-adrenergic receptor kinase 1 (Homo sapiens), P25098; FAM-aptamer displacement from GRK2; inhibition of aptamer binding, % at 10 µM; actives 0.59% (n = 330,000); AID 488847, 2010;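 active means inhibition of aptamer binding above 40%, roughly 3 SD of noise, on plates passing a quality check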;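 further: median bead fluorescence of bound FAM aptamer so fluorescent compounds give negative values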
Rce1 inhib – yeast Rce1p protease inhibitors, primary screen, biochemical, fluorescence, cell-free homogeneous; CAAX prenyl protease 2 (Saccharomyces cerevisiae (strain ATCC 204508 / S288c)), Q03530; AID 2563, 2010; actives 0.27% (n = 290,000); calls only; yeast membranes, quenched prenylated peptide cleavage fluorescence;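 active means fall in fluorescence gain of 50% or more versus controls, with final raw signal at or below 3038400; inconclusive means same 50% fall but final raw signal above 3038400; inactive means fall in fluorescence gain under 50%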;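 further: plate controls were neutral control wells for no effect and wells lacking membranes for full effect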
Rin1 Abl inh – inhibitors of Rin1-Abl protein binding, primary screen, biochemical, TR-FRET; actives 0.4% (n = 360,000); inhibition, % at 7.35 µM; in the data active means inhibition above about 5%, passing the limit was not always enough
Target sequence (P00519 whole entry, looked up): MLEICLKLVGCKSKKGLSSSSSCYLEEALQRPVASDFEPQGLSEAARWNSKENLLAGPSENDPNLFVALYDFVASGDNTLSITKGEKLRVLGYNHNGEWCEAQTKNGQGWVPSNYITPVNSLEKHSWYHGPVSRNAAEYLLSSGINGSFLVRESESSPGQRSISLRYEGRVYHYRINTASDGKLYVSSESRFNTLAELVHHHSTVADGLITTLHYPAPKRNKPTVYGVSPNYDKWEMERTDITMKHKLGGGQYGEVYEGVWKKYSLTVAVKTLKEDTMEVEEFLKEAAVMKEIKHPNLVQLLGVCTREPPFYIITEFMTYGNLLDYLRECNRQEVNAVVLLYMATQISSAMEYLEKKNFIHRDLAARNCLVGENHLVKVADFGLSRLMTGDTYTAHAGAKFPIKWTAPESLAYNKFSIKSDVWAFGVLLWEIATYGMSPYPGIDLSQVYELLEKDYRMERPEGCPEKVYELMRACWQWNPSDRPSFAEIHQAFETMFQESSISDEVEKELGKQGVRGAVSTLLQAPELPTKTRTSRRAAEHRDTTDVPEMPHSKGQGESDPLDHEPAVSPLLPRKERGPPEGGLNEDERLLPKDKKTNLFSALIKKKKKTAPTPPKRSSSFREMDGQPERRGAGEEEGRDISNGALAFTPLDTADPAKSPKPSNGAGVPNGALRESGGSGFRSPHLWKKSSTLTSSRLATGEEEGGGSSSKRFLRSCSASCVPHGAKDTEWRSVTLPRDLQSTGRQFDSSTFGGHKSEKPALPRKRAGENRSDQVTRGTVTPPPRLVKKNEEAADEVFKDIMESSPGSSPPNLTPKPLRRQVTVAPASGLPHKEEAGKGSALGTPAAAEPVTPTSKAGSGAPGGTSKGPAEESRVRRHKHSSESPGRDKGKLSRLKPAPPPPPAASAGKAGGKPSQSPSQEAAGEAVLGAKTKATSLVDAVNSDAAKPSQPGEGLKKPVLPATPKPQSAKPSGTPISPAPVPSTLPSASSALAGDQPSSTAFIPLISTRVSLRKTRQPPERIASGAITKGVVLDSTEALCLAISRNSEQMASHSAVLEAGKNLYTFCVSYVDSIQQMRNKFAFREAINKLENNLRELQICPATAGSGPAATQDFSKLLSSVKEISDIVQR
Target sequence (Q13671 whole entry, looked up): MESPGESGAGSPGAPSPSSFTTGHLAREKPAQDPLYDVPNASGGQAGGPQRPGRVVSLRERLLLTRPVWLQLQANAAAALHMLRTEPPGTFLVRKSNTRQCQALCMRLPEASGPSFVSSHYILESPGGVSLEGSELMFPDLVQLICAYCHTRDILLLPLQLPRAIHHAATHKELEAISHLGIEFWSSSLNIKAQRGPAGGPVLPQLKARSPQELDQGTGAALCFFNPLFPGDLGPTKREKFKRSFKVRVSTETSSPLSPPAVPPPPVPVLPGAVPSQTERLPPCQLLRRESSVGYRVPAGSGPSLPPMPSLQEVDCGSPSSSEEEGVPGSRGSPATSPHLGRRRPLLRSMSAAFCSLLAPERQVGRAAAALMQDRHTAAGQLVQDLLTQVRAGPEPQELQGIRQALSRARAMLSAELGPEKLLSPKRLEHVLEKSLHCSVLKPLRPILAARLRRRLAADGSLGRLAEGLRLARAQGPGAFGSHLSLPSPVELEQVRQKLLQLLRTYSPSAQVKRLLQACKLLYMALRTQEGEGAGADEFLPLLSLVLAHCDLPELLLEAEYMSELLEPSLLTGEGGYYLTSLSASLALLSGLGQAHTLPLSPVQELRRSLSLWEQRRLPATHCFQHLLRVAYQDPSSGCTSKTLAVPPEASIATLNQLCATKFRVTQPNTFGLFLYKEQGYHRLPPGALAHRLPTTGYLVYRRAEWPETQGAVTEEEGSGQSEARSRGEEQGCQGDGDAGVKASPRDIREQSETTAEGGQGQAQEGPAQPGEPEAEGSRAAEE
SKN-1 inh – suppressors of acrylamide-induced Pgst-4::GFP reporter in worms, primary screen, SKN-1 inhibitor project, whole organism, uHTS, GFP/RFP fluorescence ratio, strain VP596 | actives 0.49% (n = 360,000) | AID 624304, 2012 | C. elegans VP596 Pgst-4::GFP/RFP ratio, 24 h | inhibition, % at 21.8 µM;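 active means interference check ratio from 0.5 to 1.5 plus GFP to RFP signal ratio inhibition reaching or exceeding a fixed threshold, cut at about 30% in these data, passing the limit was not always enough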
T cell modulator – modulators of CD8 T cell-vesicle binding, primary screen, mouse 2C CD8+ T cells, flow cytometry | 2C CD8+ T cell-vesicle binding; active compounds read low | response (vesicle binding), % at 7 µM | actives 0.068% (n = 330,000) | AID 2052, 2009;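 active means response, share of CD8 T cells binding vesicles, and their 90th percentile fluorescence all below set limits, cut at about 80% in these data, passing the limit was not always enough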;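 further: values below 100% mean blocked vesicle binding to the CD8+ T cells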
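Material: murine 2C transgenic CD8+ T lymphocytes / Also added: QL9-peptide-loaded Drosophila micro-vesicles bearing Ld, ICAM-1 and B7-1 / Schedule: binding step 1.5 h, 37 °C, antibody labelling 20 min, ice / Signal: flow cytometry, PE anti-B7-1 (FL2) versus Alexa647 anti-CD8 (FL8), PFA-fixed / Evaluation: percent CD8+ FL2 mean versus row control / Benchmarks: naked versus QL9-loaded vesicles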
Active calls of the source: *; i = inactive; ? = inconclusive; . = not tested or not shown; + = active, no number.

SMILES	Myeloid diff 2	GRK2 aptamer HTS	Rce1 inhib	Rin1 Abl inh	SKN-1 inh	T cell modulator
COc1ccc(C2CC(c3cccs3)=NN2c2ccc(C=O)cc2)cc1 (centres undefined)	.	0.0	+	.	.	680.4
N=c1c2c(ncn1Cc1ccco1)Oc1ccc3ccccc3c1C2c1ccccc1 (centres undefined)	?	0.0	+	-0.8	-7.6	241.3
C#CCOCCOCCOCCNc1nc(N2CCN(C(=O)CCCCCCCCCCNC(=O)Cn3cc(C[C@@H](C)O)nn3)CC2)nc(N2CCN(C(=O)CCCCCCCCCCNC(=O)[C@H](CCCN=C(N)N)n3cc(C[C@@H](C)CC)nn3)CC2)n1	i	0.0	i	12.6*	-11.0	374.8
CN1C(=O)/C(=C/C=C2\SCCN2C)N(C)C1=S	i	.	i	-18.7	47.4*	.
CN(CC(=O)Nc1cccc(F)c1)C(=O)c1cc(=O)[nH]c2ccccc12	i	2.0	.	2.2	-9.7	456.4
COc1ccc(CCC(=O)OCc2csc(CC(=O)Nc3ccccc3C)n2)cc1	+	0.0	i	-2.0	-10.4	457.7
CCC(=O)NC(c1ccccc1OC)c1ccc2cccnc2c1O (centres undefined)	.	1.0	i	13.9*	11.1	506.6
CCc1ccc(NC(=O)COC(=O)c2nc3nc(C)cc(C)n3n2)cc1	i	4.0	.	4.6	-6.3	i
COc1ccc(S(=O)(=O)Nc2cc(OC)c(NC(=O)c3ccco3)cc2OC)cc1	i	0.0	i	2.5	15.9	368.5
Cc1[nH]c2ccccc2c1/C=N/Nc1ccc([N+](=O)[O-])cc1S(=O)(=O)Nc1ccc(Cl)cc1	+	0.0	i	1.5	-10.7	221.9
CC1(C)OC(=O)N(c2ccccc2)C12C=Cc1c(ccc3ccccc13)O2 (centres undefined)	i	0.0	i	-0.9	-3.4	237.3
COc1ccc2oc(C(=O)N3CCN(C(=O)c4ccco4)CC3)c(C)c2c1	.	1.0	i	-0.3	0.2	238.4
O=[N+]([O-])c1ccc2nc(-c3ccc(Cl)cc3)n(OCc3ccccc3)c2c1	i	0.0	i	-4.2	40.8*	473.7
Cc1cc([N+](=O)[O-])ccc1NCc1ccc2ccccc2c1	i	2.0	i	-1.9	15.3	247.8
O=C(COC(=O)Cc1ccc(Cl)cc1)Nc1ccc(OC(F)F)cc1	i	44.0*	i	4.6	6.0	235.8
CCCn1c(=O)c2sccc2n2c(CCCC(=O)NCc3cccnc3)nnc12	i	0.0	i	-2.3	6.6	681.2
CCOC(=O)c1sc(-c2ccc(OC)cc2)cc1N	i	2.0	i	-0.4	1.0	224.7
CCCCCn1cnc2sc(-c3ccccc3)cc2c1=O	i	0.0	i	-1.9	40.1*	264.4
O=C(N/N=C/c1ccco1)c1ccccc1OCc1ccc(Br)cc1	+	3.0	i	-1.0	-13.2	156.9
CN1CCN(C(=O)CSc2nc(-c3cccs3)ccc2C#N)CC1	+	4.0	i	-7.1	12.9	501.4
C=CCn1c(C)cc(C(=O)COC(=O)c2ccc3c(c2)NC(=O)CS3)c1C	i	0.0	i	-4.5	9.3	356.7
N=c1oc2c3c4c(cc2cc1C(=O)Nc1ccccc1)CCCN4CCC3	+	0.0	i	-2.5	-91.7	i
Cn1ncc2c(N3CCC(Cc4ccccc4)CC3)ncnc21	i	7.0	i	0.2	9.7	214.2
O=c1c2cc(-c3ccccc3)sc2ncn1/N=C/c1ccco1	i	2.0	i	-4.9	44.4*	133.4
C=CCNC(=O)COC(=O)C1CCN(S(=O)(=O)c2ccc3c(c2)OCCO3)CC1	i	0.0	i	-1.8	1.3	579.4
SMILES	Myeloid diff 2	GRK2 aptamer HTS	Rce1 inhib	Rin1 Abl inh	SKN-1 inh	T cell modulator
O=C(COC(=O)/C=C/c1cn(-c2ccccc2)nc1-c1ccc2c(c1)OCCO2)NC1CCS(=O)(=O)C1 (centres undefined)	i	3.0	+	1.6	8.8	238.3
COc1cc(SC)ccc1C(=O)Nc1ccc(Cl)cn1	i	0.0	.	-4.2	35.3*	354.9
O=C(CCC(=O)N1CCN(c2ccc(O)cc2)CC1)c1ccc(Br)cc1	.	0.0	i	.	.	620.5
O=S(=O)(c1ccccc1)N1CCN(c2cc(-c3ccccc3)nc3ncnn23)CC1	+	0.0	i	6.0	-0.3	221.1
CCc1ccc(-c2nn(-c3cc(Cl)ccc3[N+](=O)[O-])c(=O)c3ccccc23)cc1	i	.	.	-1.2	37.1*	.
COc1ccc(-n2sc3c(c2=S)-c2cc(OC)ccc2NC3(C)C)cc1	i	0.0	i	2.6	40.5*	219.6
CCN(CC)C(=O)CSc1nc(C)cc(C)n1	i	2.0	i	0.8	8.7	436.9
Fc1ccc(N2CCN(c3cnc4ccccc4n3)CC2)cc1	i	2.0	i	1.0	63.0*	482.0
CC1(C)CC(=O)C2=C(C1)Nc1ccccc1NC2c1ccc([N+](=O)[O-])cc1 (centres undefined)	i	.	i	0.7	6.5	599.7
COc1ccc(/C=N/n2c(=O)[nH]c3c([nH]c4ccc(Cl)cc43)c2=O)cc1CN1CCCCC1	i	0.0	.	-2.8	4.4	262.1
CCC(=O)Nc1cc(-c2nn(CC(=O)N3CCCCC3)c(=O)c3ccccc23)ccc1N1CCOCC1	i	4.0	+	6.0	-0.6	433.7
CC1CCN(C(=O)c2cc(S(=O)(=O)N3CCOCC3)ccc2N2CCCC2)CC1	i	2.0	.	-2.9	1.6	320.1
C=CCNC(=S)/N=c1/ccccn1CCC	+	0.0	i	1.2	-11.8	218.6
Cc1c(Cl)cccc1-n1c(SCC(=O)N2CCC(C(=O)O)CC2)nc2ccccc2c1=O	i	0.0	i	-0.5	17.2	186.5
Cc1c(C(=O)OCC(=O)NC2CC2)oc2ccc(Br)cc12	i	.	.	0.2	2.6	.
Cn1c(CNc2ccccc2O)nc2ccccc21	+	3.0	i	2.8	-15.2	461.4
CC(C)CC(=O)NC(=S)Nc1ccc(N2CCOCC2)cc1	+	3.0	i	0.1	4.4	201.9
CC(C)c1ccc(S(=O)(=O)/N=C2/C=C(Sc3ncn[nH]3)C(=O)c3ccccc32)cc1	i	0.0	.	7.7*	3.0	477.4
COCCNC(=O)C1(C)CCCN(Cc2ccc(Cl)c(Cl)c2)C1 (centres undefined)	i	.	.	-0.7	30.9	.
CN(C)c1ccc(/C=C2\C(=N)N3N=C(CC(=O)N4CCCCC4)SC3=NC2=O)cc1	+	0.0	i	-2.7	-19.5	552.3
